Results: ChEMBL document CHEMBL4732181, “Pyrazolo[3,4-d]pyrimidine-based dual EGFR T790M/HER2 inhibitors: Design, synthesis, structure-activity relationship and biological activity as potential antitumor and anticonvulsant agents” (Eur J Med Chem, 2021)
pIC50: −log10 of the molar value. The source made the active and inactive calls. The rule behind the calls is not given here.

What was measured:
[1] = tested on: Mus musculus; experiment: Anticonvulsant activity against mouse model of LiCa/pilocarpine-induced status epilepticus assessed as total power density at 20 mg/kg, po for 10 days by EEG method relative to control; format: functional; conditions: time 10 day
Procedure, shortened: (§1)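 Male mice (20-30 g), five per group, dosed orally once daily for 10 days. Status epilepticus was then induced with LiCa (3 mEq/kg i.p.), atropine sulfate (1 mg/kg i.p.) 30 min before pilocarpine, and pilocarpine HCl (300 mg/kg i.p.) 2 h after LiCa. Normal controls received oral distilled water. Comparators were untreated SE, phenytoin and lamotrigine. One-way ANOVA with Tukey post-hoc; mean ± SD.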

[2] = tested on: Mus musculus; experiment: Anticonvulsant activity against mouse model of LiCa/pilocarpine-induced status epilepticus assessed as GABA level in brain at 20 mg/kg, po for 10 days by ELISA relative to control; format: functional; conditions: time 10 day; procedure, shortened: as §1
[3] = tested on: Mus musculus; experiment: Anticonvulsant activity against mouse model of LiCa/pilocarpine-induced status epilepticus assessed as Glutamate level in brain at 20 mg/kg, po for 10 days by ELISA relative to control; format: functional; conditions: time 10 day; procedure, shortened: as §1
[4] = tested on: WI-38; experiment: Cytotoxicity against human WI-38 cells assessed as reduction in cell viability after 48 hrs by MTT assay; format: cell-based; conditions: WI-38, 48 h
Procedure, shortened: (§2)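 Cells from ATCC grown in DMEM with 10% FBS, insulin and 1% penicillin-streptomycin. Plated at 1.2-1.8 × 10,000 cells/well for 24 h, then exposed to compounds in DMSO vehicle for 48 h. MTT 0.5 mg/ml added for 2 h; absorbance read at 570 nm. Experiments run in triplicate.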

[5] = tested on: Mus musculus; experiment: Anticonvulsant activity against mouse model of LiCa/pilocarpine-induced status epilepticus assessed as theta at 20 mg/kg, po for 10 days by EEG method relative to control; format: functional; conditions: time 10 day; procedure, shortened: as §1
[6] = tested on: Mus musculus; experiment: Anticonvulsant activity against mouse model of LiCa/pilocarpine-induced status epilepticus assessed as amplitude at 20 mg/kg, po for 10 days by EEG method relative to control; format: functional; conditions: time 10 day; procedure, shortened: as §1
[7] = tested on: Mus musculus; experiment: Anticonvulsant activity against mouse model of LiCa/pilocarpine-induced status epilepticus assessed as spectral edge frequency at 20 mg/kg, po for 10 days by EEG method relative to control; format: functional; conditions: time 10 day; procedure, shortened: as §1
[8] = tested on: Mus musculus; experiment: Anticonvulsant activity against mouse model of LiCa/pilocarpine-induced status epilepticus assessed as MDA level in brain at 20 mg/kg, po for 10 days by calorimetric method relative to control; format: functional; conditions: time 10 day; procedure, shortened: as §1
[9] = tested on: Mus musculus; experiment: Anticonvulsant activity against mouse model of LiCa/pilocarpine-induced status epilepticus assessed as mean power frequency at 20 mg/kg, po for 10 days by EEG method relative to control; format: functional; conditions: time 10 day; procedure, shortened: as §1
[10] = tested on: Mus musculus; experiment: Anticonvulsant activity against mouse model of LiCa/pilocarpine-induced status epilepticus assessed as total power at 20 mg/kg, po for 10 days by EEG method relative to control; format: functional; conditions: time 10 day; procedure, shortened: as §1
[11] = tested on: Mus musculus; experiment: Anticonvulsant activity against mouse model of LiCa/pilocarpine-induced status epilepticus assessed as GSH level in brain at 20 mg/kg, po for 10 days by calorimetric method relative to control; format: functional; conditions: time 10 day; procedure, shortened: as §1
[12] = tested on: MCF7; experiment: Cytotoxicity against human MCF7 cells assessed as reduction in cell viability after 48 hrs by MTT assay; format: functional, cell-based; conditions: MCF7, 48 h; procedure, shortened: as §2
[13] = tested on: Mus musculus; experiment: Anticonvulsant activity against mouse model of LiCa/pilocarpine-induced status epilepticus assessed as amplitude density at 20 mg/kg, po for 10 days by EEG method relative to control; format: functional; conditions: time 10 day; procedure, shortened: as §1
[14] = tested on: Mus musculus; experiment: Anticonvulsant activity against mouse model of LiCa/pilocarpine-induced status epilepticus assessed as power pV2 at 20 mg/kg, po for 10 days by EEG method relative to control; format: functional; conditions: time 10 day; procedure, shortened: as §1
[15] = tested on: Mus musculus; experiment: Anticonvulsant activity against mouse model of LiCa/pilocarpine-induced status epilepticus assessed as alpha at 20 mg/kg, po for 10 days by EEG method relative to control; format: functional; conditions: time 10 day; procedure, shortened: as §1
[16] = tested on: Mus musculus; experiment: Anticonvulsant activity against mouse model of LiCa/pilocarpine-induced status epilepticus assessed as delta at 20 mg/kg, po for 10 days by EEG method relative to control; format: functional; conditions: time 10 day; procedure, shortened: as §1
[17] = tested on: HCT-116; experiment: Induction of apoptosis in human HCT-116 cells assessed as increase in late apoptotic cells at IC50 concentration after 24 hrs by annexin-V-FITC/PI staining based flow cytometric analysis; format: functional
[18] = tested on: HCT-116; experiment: Induction of apoptosis in human HCT-116 cells assessed as early apoptotic cells at IC50 concentration after 24 hrs by annexin-V-FITC/PI staining based flow cytometric analysis (reference value: 0.34%); format: functional
[19] = tested on: HCT-116; experiment: Induction of apoptosis in human HCT-116 cells assessed as increase in caspace-7 protein expression at IC50 concentration after 24 hrs by ELISA; format: functional
Procedure, shortened: (§3)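 Cells treated at IC50 for 24 h and lysed in cell extraction buffer. Lysate diluted in standard diluent buffer and human caspase-3, -7, -9, Bax and Bcl-2 quantified by immunoassay kit (pg/mL). Fold change calculated against untreated control cells.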

[20] = tested on: HCT-116; experiment: Induction of cell cycle arrest in human HCT-116 cells assessed as cell accumulation at G1 phase at IC50 concentration after 24 hrs by propidium iodide staining based flow cytometric analysis (reference value: 46.95%); format: functional
[21] = tested on: HCT-116; experiment: Induction of apoptosis in human HCT-116 cells assessed as increase in caspace-9 protein expression at IC50 concentration after 24 hrs by ELISA; format: functional; procedure, shortened: as §3
[22] = target: T1, Receptor tyrosine-protein kinase erbB-2 (Homo sapiens, UniProt P04626); experiment: Inhibition of HER2 (unknown origin) at 10 uM relative to control
T1 sequence (P04626 whole entry): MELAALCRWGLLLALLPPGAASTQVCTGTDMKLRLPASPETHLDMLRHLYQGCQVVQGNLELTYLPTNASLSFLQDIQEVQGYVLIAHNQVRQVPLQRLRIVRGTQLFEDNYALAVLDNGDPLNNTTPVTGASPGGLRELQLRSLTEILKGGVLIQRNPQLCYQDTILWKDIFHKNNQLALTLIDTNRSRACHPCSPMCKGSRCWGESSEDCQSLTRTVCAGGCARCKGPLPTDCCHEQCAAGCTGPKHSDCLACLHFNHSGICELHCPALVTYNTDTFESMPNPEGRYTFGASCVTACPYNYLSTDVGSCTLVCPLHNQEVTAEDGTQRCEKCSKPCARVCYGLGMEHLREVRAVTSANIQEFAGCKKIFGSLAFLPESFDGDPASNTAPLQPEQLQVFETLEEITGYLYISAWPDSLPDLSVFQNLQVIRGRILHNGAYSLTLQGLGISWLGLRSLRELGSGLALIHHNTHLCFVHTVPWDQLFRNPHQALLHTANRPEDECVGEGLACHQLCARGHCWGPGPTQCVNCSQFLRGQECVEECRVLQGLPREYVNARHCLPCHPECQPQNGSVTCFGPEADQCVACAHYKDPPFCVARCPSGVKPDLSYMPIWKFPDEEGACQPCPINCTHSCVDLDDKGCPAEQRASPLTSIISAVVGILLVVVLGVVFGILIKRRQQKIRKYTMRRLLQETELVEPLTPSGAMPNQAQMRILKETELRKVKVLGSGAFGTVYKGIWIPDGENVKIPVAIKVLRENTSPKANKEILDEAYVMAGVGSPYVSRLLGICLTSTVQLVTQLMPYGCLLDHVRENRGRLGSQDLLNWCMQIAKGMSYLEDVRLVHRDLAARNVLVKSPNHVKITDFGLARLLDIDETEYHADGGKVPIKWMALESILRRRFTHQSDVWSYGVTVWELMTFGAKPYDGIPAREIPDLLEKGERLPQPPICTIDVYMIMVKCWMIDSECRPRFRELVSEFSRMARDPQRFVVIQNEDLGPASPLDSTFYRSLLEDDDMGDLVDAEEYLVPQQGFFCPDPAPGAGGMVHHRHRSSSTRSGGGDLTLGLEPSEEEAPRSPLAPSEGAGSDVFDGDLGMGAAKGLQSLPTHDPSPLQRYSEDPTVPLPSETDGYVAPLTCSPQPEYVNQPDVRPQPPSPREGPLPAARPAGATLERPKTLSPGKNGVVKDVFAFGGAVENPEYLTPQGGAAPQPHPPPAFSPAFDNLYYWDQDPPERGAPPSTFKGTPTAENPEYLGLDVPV
Procedure, shortened: (§4)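 Cell-free immunoassay kit measuring EGFR T790M/HER2 kinase inhibition. Percent inhibition screened at 10 µM. IC50 obtained from four concentrations (0.01-10 µM) by fitting E(%) = Emax/(1+[I]/ID50) to a dose-response curve. Mean of two independent replicates.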

[23] = tested on: HCT-116; experiment: Induction of apoptosis in human HCT-116 cells assessed as increase in caspace-3 protein expression at IC50 concentration after 24 hrs by ELISA; format: functional; procedure, shortened: as §3
[24] = tested on: HCT-116; experiment: Induction of cell cycle arrest in human HCT-116 cells assessed as cell accumulation at pre-G1 phase at IC50 concentration after 24 hrs by propidium iodide staining based flow cytometric analysis (reference value: 2.02%); format: functional
[25] = target: T1, Receptor tyrosine-protein kinase erbB-2; experiment: Inhibition of HER2 (unknown origin); procedure, shortened: as §4
[26] = tested on: HCT-116; experiment: Induction of apoptosis in human HCT-116 cells assessed as late apoptotic cells at IC50 concentration after 24 hrs by annexin-V-FITC/PI staining based flow cytometric analysis (reference value: 1.31%); format: functional
[27] = tested on: HCT-116; experiment: Induction of cell cycle arrest in human HCT-116 cells assessed as cell accumulation at G2/M phase at IC50 concentration after 24 hrs by propidium iodide staining based flow cytometric analysis (reference value: 15.39%); format: functional
[28] = tested on: HCT-116; experiment: Induction of apoptosis in human HCT-116 cells assessed as increase in Bax/Bcl-2 ratio at IC50 concentration after 24 hrs by ELISA; format: functional, cell-based; procedure, shortened: as §3
[29] = tested on: HCT-116; experiment: Induction of cell cycle arrest in human HCT-116 cells assessed as cell accumulation at S phase at IC50 concentration after 24 hrs by propidium iodide staining based flow cytometric analysis (reference value: 37.66%); format: functional
[30] = tested on: HCT-116; experiment: Induction of apoptosis in human HCT-116 cells assessed as decrease in Bcl-2 protein expression at IC50 concentration after 24 hrs by ELISA; format: functional; procedure, shortened: as §3
[31] = tested on: HCT-116; experiment: Induction of apoptosis in human HCT-116 cells assessed as increase in Bax protein expression at IC50 concentration after 24 hrs by ELISA; format: functional; procedure, shortened: as §3
[32] = tested on: HCT-116; experiment: Induction of apoptosis in human HCT-116 cells assessed as increase in early apoptotic cells at IC50 concentration after 24 hrs by annexin-V-FITC/PI staining based flow cytometric analysis; format: functional
[33] = tested on: HCT-116; experiment: Induction of cell cycle arrest in human HCT-116 cells assessed as cell increase in accumulation at G2/M phase at IC50 concentration after 24 hrs by propidium iodide staining based flow cytometric analysis; format: functional
[34] = target: Epidermal growth factor receptor (Homo sapiens, UniProt P00533, T790M); experiment: Inhibition of EGFR T790M mutant (unknown origin)
Chain of Epidermal growth factor receptor (P00533 25-1210 T790M limits assumed): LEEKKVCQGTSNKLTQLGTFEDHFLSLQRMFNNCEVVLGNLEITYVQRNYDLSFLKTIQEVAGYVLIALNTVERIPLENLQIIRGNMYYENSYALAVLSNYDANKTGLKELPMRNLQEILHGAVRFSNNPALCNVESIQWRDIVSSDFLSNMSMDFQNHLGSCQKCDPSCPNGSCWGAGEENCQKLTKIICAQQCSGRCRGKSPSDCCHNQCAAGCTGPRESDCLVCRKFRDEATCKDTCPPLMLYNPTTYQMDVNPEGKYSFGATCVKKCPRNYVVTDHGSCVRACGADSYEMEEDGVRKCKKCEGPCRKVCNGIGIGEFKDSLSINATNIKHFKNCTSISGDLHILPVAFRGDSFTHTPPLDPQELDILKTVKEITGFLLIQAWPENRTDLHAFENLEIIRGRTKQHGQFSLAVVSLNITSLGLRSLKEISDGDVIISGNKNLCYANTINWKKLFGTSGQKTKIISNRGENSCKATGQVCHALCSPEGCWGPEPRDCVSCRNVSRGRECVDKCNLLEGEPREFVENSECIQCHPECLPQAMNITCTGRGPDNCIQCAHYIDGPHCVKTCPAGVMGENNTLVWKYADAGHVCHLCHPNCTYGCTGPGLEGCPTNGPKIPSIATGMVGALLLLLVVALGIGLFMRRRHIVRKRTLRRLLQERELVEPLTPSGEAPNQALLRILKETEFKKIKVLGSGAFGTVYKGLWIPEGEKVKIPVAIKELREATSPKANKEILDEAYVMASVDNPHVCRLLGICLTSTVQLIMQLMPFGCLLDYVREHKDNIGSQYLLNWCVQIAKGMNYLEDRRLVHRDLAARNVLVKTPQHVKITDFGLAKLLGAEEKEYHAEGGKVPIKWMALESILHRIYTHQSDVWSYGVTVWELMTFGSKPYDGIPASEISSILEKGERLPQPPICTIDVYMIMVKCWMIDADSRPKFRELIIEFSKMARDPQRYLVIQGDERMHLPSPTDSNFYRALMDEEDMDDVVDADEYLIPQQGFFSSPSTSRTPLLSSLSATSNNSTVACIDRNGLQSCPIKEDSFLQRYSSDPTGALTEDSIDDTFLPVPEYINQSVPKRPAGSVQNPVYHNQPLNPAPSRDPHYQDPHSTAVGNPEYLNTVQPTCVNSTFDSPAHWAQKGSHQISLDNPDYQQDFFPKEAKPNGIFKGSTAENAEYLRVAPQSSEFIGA

Structure (SMILES) | Activity [1] [%] | Activity [2] [%] | Activity [3] [%] | pIC50 [4] | Activity [5] [%] | Activity [6] [%] | Activity [7] [%] | Activity [8] [%] | Activity [9] [%] | Activity [10] [%] | Activity [11] [%] | Activity [13] [%] | Activity [14] [%] | Activity [15] [%] | Activity [16] [%] | inhibition [22] [%] | pIC50 [25] | pIC50 [34] | further results
Cc1nn(-c2ccccc2)c2nc(C(=O)N3NC(=O)/C(=C/c4ccc(Cl)cc4)N=C3c3ccccc3)[nH]c(=O)c12 | 202.67 | 74.77 | -50.65 | 7.50 | 34.07 | 76 | -17.28 | -53.49 | -27.57 | 19.53 | 174.47 | 77.2 | 134.23 | 18.91 | 270.93 | – | – | – | pIC50 [12]: 7.35
Cc1ccc(C2=N/C(=C/c3ccc(Cl)cc3)C(=O)NN2C(=O)Cc2nc3c(c(C)nn3-c3ccccc3)c(=O)[nH]2)cc1 | 176.8 | 56.77 | -37.61 | 7.53 | 44.83 | 50.22 | -16.14 | -57.67 | -24.4 | 2.62 | 134.61 | 62.01 | 121.31 | 31.95 | 229.74 | 72.6 | 6.20 | 6.37 | fold change (FC) [17]: 2; Activity [18]: 10.37%; fold change (FC) [19]: 20; Activity [20]: 22.64%; fold change (FC) [21]: 16.5; fold change (FC) [23]: 18.5; Activity [24]: 17.35%; Activity [26]: 2.72%; Activity [27]: 45.94%; Activity [28]: Active; Activity [29]: 31.42%; fold change (FC) [30]: 3.8; fold change (FC) [31]: 6.9; fold change (FC) [32]: 30.79; fold change (FC) [33]: 2.98
Cc1nn(-c2ccccc2)c2nc(CC(=O)N3NC(=O)/C(=C\c4ccccc4)N=C3c3ccccc3)[nH]c(=O)c12 | 202.38 | 52.65 | -50.88 | 7.33 | 31.8 | 63.11 | -17.45 | -56.93 | -23.98 | 2.33 | 69.18 | 62.01 | 136.74 | 33.49 | 264.32 | 83.6 | 6.06 | 6.18 | –
Cc1ccc(C2=N/C(=C\c3ccc(Cl)cc3)C(=O)NN2C(=O)c2nc3c(c(C)nn3-c3ccccc3)c(=O)[nH]2)cc1 | 208.36 | 58.15 | -36.07 | 7.58 | 34.92 | 66.22 | -20.49 | -50.74 | -29.47 | 15.45 | 113.22 | 71.73 | 152.01 | 13.75 | 256.83 | 54.5 | 4.95 | – | –
COc1ccc(/C=C2/N=C(c3ccc(C)cc3)N(C(=O)Cc3nc4c(c(C)nn4-c4ccccc4)c(=O)[nH]3)NC2=O)cc1 | 264.63 | 71.88 | -50.42 | 7.73 | 27.12 | 80.44 | -26.44 | -69.49 | -33 | 33.82 | 50.67 | 82.98 | 218.96 | 0.71 | 362.78 | – | – | – | –
